Experimental data taken from publication PMC2943143 (Biochemical pharmacology, 2010).
“Also recorded” adds a separate entry of the source.

Legend:
human pol κ = biological target: T1, human pol κ (Homo sapiens, UniProt Q9UBT6); test: Pol assay, pol κ; type: biochemical; conditions: for Ki: pol κ
T1 sequence (Q9UBT6 1-560 limits assumed): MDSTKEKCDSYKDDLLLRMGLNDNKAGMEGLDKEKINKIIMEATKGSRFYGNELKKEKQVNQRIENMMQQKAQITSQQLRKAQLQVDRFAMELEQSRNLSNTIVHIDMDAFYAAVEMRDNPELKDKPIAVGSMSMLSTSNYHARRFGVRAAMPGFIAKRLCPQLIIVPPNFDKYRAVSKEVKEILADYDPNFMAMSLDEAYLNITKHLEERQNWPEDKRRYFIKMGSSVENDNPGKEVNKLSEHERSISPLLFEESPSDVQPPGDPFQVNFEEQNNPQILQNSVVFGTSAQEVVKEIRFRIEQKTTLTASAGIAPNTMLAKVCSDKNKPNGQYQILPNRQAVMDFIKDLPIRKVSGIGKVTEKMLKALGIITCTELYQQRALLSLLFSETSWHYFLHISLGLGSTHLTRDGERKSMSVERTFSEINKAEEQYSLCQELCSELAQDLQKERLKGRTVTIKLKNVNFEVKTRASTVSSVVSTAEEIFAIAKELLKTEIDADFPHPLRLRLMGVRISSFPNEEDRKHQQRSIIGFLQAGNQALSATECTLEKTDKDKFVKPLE
Summary of the method: (§1)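 Test compound was dissolved in DMSO and sonicated 30 s. It was preincubated with enzyme (0.05 unit final) in 50 mM Tris-HCl pH 7.5, 1 mM DTT, 50% glycerol and 0.1 mM EDTA at 0 °C for 10 min. This was added to each enzyme's standard reaction mix with poly(dA)/oligo(dT)18 (A/T = 2/1) template-primer and dTTP substrate, then incubated at 37 °C for 60 min. Activity is given as % of inhibitor-free control.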

del-2 pol λ (245–575) = del-2 pol λ (245–575) (Homo sapiens, UniProt Q9UGP5); test: Pol assay, del-2 pol λ mutant; type: biochemical
Summary of the method: as §1

T4 pol = T4 pol (Enterobacteria phage T4, UniProt P04415); test: Pol assay, T4 pol; type: biochemical; conditions: supplemental Fig. S1A
Summary of the method: as §1

[1] = biological target: HIV-1 reverse transcriptase (Human immunodeficiency virus type 1 group M subtype B, UniProt P04585); test: HIV-1 reverse transcriptase assay; type: biochemical, Human immunodeficiency virus type-1 (HIV-1); conditions: highest tested concentration 1 μM, supplemental Fig. S1B
Summary of the method: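 Recombinant HIV-1 reverse transcriptase used poly(rA)/oligo(dT)18 (A/T = 2/1) template-primer and dTTP substrate. Enzyme (0.05 unit) was preincubated with test compound in sonicated DMSO at 0 °C for 10 min in Tris-HCl pH 7.5/DTT/glycerol/EDTA buffer. Reaction ran at 37 °C for 60 min. Activity is given as % of control.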

[2] = biological target: mouse IMP dehydrogenase (type II) (Mus musculus, UniProt P24547); test: IMP dehydrogenase assay; type: biochemical; conditions: highest tested concentration 1 μM, supplemental Fig. S1B
[3] = tested on: calf thymus double-stranded DNA (dsDNA); test: Thermal transition of DNA; type: binding; conditions: 15 μM compound, calf thymus dsDNA 6 μg/ml, pH 7.0
Summary of the method: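 Calf thymus dsDNA (6 μg/ml) in 0.1 M sodium phosphate pH 7.0 with 1% DMSO was tested with or without test compound, with ethidium bromide as intercalator control. Samples were equilibrated at 78 °C for 10 min, then raised 1 °C every 2 min. Absorbance was recorded on a spectrophotometer with a thermoelectric cell holder, and compound-only absorbance was subtracted to give Tm.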

[4] = tested on: rat liver microsomal 5 α-reductase; conditions: cited from earlier work
Neutral endopeptidase = conditions: read-out: IC50, Neutral endopeptidase; cited from earlier work
HIV integrase = conditions: read-out: IC50, HIV integrase; cited from earlier work

Chain of del-2 pol λ (245–575) (Q9UGP5 245-575): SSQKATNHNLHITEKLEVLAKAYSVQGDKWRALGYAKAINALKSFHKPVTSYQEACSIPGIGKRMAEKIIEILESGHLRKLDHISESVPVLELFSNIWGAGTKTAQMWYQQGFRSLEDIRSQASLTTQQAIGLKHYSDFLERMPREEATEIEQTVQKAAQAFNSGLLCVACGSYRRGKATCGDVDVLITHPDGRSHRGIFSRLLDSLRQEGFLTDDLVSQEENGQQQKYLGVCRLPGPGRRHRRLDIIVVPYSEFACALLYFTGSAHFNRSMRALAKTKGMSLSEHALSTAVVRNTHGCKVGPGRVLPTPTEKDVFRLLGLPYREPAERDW
Chain of mouse IMP dehydrogenase (type II) (P24547 whole entry): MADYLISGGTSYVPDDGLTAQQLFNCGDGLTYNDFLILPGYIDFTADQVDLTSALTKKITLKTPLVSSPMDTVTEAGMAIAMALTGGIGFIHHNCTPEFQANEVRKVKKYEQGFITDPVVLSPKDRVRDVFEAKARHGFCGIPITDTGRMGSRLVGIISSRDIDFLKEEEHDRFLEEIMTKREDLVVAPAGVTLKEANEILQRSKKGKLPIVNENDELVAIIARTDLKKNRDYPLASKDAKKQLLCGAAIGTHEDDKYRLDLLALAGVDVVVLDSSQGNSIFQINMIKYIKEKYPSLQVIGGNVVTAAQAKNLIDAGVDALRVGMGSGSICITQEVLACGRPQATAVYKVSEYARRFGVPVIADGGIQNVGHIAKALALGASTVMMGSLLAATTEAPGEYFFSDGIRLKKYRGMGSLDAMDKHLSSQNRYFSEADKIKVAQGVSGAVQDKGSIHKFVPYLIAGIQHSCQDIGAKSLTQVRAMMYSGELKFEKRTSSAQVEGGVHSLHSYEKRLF
Chain of T4 pol (P04415 whole entry): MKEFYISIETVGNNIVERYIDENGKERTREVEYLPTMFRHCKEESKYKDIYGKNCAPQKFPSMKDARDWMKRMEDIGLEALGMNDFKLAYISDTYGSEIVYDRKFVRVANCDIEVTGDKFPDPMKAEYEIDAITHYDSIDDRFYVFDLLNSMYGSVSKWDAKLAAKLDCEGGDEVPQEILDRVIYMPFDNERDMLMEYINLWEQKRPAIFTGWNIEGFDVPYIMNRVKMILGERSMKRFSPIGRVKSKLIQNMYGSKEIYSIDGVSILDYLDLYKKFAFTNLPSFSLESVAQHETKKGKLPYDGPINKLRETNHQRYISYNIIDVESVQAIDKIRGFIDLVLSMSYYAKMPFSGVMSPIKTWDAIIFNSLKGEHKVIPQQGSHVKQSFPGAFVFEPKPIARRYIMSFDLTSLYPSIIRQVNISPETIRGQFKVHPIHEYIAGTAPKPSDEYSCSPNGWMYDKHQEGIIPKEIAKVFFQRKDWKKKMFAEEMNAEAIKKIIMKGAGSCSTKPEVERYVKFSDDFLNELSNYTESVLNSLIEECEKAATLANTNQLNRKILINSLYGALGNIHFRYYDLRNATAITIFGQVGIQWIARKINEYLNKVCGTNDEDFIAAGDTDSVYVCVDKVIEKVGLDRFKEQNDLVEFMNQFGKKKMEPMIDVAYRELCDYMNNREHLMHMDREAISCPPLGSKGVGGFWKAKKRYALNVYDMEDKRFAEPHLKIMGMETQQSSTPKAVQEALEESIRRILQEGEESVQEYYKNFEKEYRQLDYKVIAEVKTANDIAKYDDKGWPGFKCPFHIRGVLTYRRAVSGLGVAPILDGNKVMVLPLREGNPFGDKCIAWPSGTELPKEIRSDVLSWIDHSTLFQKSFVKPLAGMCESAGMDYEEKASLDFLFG

SMILES: O=C(OC[C@H]1O[C@@H](OC(=O)c2cc(O)c(O)c(O)c2)[C@H](OC(=O)c2cc(O)c(O)c(O)c2)[C@@H](OC(=O)c2cc(O)c(O)c(O)c2)[C@@H]1OC(=O)c1cc(O)c(O)c(O)c1)c1cc(O)c(O)c(O)c1 [PGG, 1,2,3,4,6-penta-O-galloyl-β-D-glucose]
- IC50 (human pol κ): 30 nM
- Mode of Inhibition, pol κ, DNA template-primer (human pol κ): Non-competitive for DNA template-primer
- Mode of Inhibition, pol κ, dNTP (human pol κ): Non-competitive for dNTP
- effect on pol κ activity (human pol κ; 100 and 1,000 nM PGG, Fig. 1C): significantly inhibit
- Ki (human pol κ; with respect to DNA template-primer): 9.3 nM
- Ki (human pol κ; with respect to dNTP): 15.1 nM
- effect of 0.05% NP-40 on the inhibitory effect on pol κ (human pol κ; PGG 10 and 100 nM, supplemental Table S1): not reversed
- effect of poly(rC) or BSA on the inhibitory effect on pol κ (human pol κ; poly(rC) 50 μM, BSA 200 μg/ml): neither poly(rC) nor BSA influenced
- IC50 (del-2 pol λ (245–575)): 117 nM
- effect on T4 pol activity (T4 pol): not influenced
- effect on HIV-1 reverse transcriptase activity [1]: did not suppress
- effect on mouse IMP dehydrogenase (type II) activity [2]: did not suppress
- effect on melting temperature (Tm) / thermal transition of dsDNA [3]: no effect
- Mode of Inhibition, 5-alpha-Reductase, NADPH [4]: competitive inhibitor; also recorded: Competitive for NADPH
- Mode of Inhibition, 5-alpha-Reductase, testosterone [4]: non-competitive inhibitor; also recorded: Non-competitive for testosterone
- IC50 ([4]; read-out: IC50, 5-alpha-Reductase): 7800 nM
- Ki ([4]; read-out: Ki, 5-alpha-Reductase, NADPH, competitive for NADPH): 480 nM
- IC50 (Neutral endopeptidase): 12500 nM
- IC50 (HIV integrase): 13700 nM
